Experimental findings from ChEMBL document CHEMBL5696442, “Discovery of type II inhibitors of TGFβ-activated kinase 1 (TAK1) and mitogen-activated protein kinase kinase kinase kinase 2 (MAP4K2)” (J Med Chem, 2015) are described below.

Test [1] has as its target Mitogen-activated protein kinase kinase kinase kinase 4 (Homo sapiens, UniProt O95819). As to the kind of experiment: Inhibition of ZC1/HGK Lys1 labeling site in human A-375 cells at 5 uM by KiNativ Profiling analysis relative to control. In kind it is cell-based.
In test [2] the target is Mitogen-activated protein kinase 10 (Homo sapiens, UniProt P53779). As to the kind of experiment: Inhibition of JNK3 Lys2 labeling site in human A-375 cells at 5 uM by KiNativ Profiling analysis relative to control. In kind it is cell-based.
Sequence of Mitogen-activated protein kinase 10 (P53779 whole entry): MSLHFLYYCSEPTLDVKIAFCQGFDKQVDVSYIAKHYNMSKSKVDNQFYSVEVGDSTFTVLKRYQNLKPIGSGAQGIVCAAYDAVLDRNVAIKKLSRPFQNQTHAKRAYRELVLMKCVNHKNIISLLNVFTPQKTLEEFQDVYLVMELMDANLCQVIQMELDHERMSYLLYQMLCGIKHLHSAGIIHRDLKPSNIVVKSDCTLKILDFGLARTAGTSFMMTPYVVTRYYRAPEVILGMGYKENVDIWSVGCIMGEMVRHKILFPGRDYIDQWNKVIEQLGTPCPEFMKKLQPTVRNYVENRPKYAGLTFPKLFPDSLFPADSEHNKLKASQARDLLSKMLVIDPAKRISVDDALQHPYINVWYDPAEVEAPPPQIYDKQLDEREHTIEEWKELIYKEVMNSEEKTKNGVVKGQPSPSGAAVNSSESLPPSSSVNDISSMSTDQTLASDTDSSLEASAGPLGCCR
In a further test the target is Ephrin type-B receptor 2 (Homo sapiens, UniProt P29323). Put plainly: Inhibition of EphB2 (unknown origin) ACT labeling site by KiNativ Profiling analysis.
Test [3] deals with Tyrosine-protein kinase Fer (Homo sapiens, UniProt P16591). As to the kind of experiment: Inhibition of FER Lys1 labeling site harbouring TSVAVKTCKEDLPQELKin human A-375 cells at 5 uM by KiNativ Profiling analysis relative to control. In kind it is cell-based.
Sequence of Tyrosine-protein kinase Fer (P16591 whole entry, looked up): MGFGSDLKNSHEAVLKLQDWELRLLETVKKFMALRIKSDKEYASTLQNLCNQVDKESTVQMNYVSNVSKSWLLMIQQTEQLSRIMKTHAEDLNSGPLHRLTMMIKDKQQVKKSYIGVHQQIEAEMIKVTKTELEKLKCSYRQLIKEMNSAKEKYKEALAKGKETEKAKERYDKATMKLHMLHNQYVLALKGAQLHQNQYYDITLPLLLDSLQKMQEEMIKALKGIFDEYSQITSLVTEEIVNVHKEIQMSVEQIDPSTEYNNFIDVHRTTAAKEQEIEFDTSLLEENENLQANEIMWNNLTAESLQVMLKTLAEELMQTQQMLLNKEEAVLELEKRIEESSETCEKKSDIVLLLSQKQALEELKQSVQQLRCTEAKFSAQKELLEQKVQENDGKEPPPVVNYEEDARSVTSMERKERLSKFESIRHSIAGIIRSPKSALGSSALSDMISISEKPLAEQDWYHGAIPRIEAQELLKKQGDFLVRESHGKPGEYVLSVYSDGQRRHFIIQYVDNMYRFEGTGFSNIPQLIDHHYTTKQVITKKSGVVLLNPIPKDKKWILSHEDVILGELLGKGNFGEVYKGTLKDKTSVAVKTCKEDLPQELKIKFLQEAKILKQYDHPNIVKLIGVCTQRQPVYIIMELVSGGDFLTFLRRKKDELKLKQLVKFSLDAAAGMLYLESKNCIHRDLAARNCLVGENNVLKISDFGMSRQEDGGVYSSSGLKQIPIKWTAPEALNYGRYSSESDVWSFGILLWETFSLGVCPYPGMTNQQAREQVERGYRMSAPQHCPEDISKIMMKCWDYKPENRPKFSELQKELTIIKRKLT
For test [4], the target named is Serine/threonine-protein kinase WNK2 (Homo sapiens) (UniProt Q9Y3S1). As to the kind of experiment: Inhibition of Wnk2 Lys2 labeling site in human A-375 cells at 5 uM by KiNativ Profiling analysis relative to control. In kind it is cell-based.
Test [5] concerns the target Serine/threonine-protein kinase WNK1 (Homo sapiens) (UniProt Q9H4A3). Put plainly: Inhibition of Wnk1 ACT labeling site in human A-375 cells at 5 uM by KiNativ Profiling analysis relative to control. It is filed as cell-based.
For test [6], the target named is T1, Acylglycerol kinase, mitochondrial (Homo sapiens) (UniProt Q53H12).
T1 sequence (whole entry): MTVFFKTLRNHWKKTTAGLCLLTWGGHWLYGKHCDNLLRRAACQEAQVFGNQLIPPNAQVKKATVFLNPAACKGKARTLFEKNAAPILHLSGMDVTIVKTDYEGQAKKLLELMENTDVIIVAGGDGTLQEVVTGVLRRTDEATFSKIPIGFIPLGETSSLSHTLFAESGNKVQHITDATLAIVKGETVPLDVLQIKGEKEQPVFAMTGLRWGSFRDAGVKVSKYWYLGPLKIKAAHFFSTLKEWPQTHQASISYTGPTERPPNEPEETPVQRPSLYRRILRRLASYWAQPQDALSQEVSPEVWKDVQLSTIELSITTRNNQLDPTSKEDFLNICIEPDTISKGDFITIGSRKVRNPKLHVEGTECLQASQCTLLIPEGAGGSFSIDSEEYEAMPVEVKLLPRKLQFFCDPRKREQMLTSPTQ
As to the kind of experiment: Inhibition of AGK ATP labeling site in human A-375 cells at 0.5 uM by KiNativ Profiling analysis relative to control. It is filed as cell-based. In outline:
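Live A375 melanoma cells were treated with compound at 5 or 0.5 μM, then lysed. The lysates were labeled with a lysine-reactive ATP or ADP-biotin probe. Kinase protection from probe labeling was measured by KiNativ.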

The target of test [7] is Receptor tyrosine-protein kinase erbB-3 (Homo sapiens) (UniProt P21860). Put plainly: Inhibition of HER3/ErbB3 ACT labeling site in human A-375 cells at 0.5 uM by KiNativ Profiling analysis relative to control. In kind it is cell-based.
Sequence of Receptor tyrosine-protein kinase erbB-3 (Homo sapiens) (P21860 whole entry): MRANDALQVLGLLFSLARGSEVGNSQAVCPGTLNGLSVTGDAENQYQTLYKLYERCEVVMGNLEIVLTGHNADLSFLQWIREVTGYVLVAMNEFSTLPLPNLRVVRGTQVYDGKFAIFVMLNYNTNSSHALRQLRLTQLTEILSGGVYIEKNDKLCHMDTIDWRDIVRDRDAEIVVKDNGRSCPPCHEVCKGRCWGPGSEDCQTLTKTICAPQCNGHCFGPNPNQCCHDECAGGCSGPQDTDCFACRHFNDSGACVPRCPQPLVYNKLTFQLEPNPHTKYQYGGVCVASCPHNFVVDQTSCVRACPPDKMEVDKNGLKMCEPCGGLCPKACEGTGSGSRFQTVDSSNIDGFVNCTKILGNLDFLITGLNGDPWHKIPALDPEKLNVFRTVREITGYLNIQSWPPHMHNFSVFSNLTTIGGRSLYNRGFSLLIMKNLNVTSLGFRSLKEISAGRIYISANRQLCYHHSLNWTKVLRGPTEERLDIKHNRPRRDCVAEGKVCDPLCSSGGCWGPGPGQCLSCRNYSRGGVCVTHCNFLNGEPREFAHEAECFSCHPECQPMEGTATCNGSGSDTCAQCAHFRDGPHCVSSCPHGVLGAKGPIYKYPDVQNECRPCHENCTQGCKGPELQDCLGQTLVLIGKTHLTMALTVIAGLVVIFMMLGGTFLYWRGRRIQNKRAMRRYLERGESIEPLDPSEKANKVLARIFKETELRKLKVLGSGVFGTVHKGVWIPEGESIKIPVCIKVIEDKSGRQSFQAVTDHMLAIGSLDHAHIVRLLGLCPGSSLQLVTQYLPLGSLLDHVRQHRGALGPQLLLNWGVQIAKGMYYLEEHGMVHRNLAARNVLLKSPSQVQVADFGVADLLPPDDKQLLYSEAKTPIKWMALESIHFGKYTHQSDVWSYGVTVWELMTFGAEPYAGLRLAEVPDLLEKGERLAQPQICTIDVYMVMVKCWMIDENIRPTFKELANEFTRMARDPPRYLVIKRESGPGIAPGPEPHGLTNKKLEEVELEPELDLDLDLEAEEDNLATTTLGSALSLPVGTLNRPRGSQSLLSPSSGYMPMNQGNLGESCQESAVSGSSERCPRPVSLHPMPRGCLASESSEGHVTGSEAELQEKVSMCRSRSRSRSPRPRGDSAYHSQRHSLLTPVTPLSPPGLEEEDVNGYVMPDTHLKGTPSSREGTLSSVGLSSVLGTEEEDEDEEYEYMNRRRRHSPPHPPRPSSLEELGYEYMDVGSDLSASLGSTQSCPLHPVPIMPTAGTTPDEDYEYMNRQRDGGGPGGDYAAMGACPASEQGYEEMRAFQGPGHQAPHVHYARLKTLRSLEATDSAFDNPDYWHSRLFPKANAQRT
In test [8] the target is Phosphatidylinositol 4-kinase beta (Homo sapiens) (UniProt Q9UBF8). Put plainly: Inhibition of PI4KB ATP labeling site harbouring VPHTQAVVLNSKDK in human A-375 cells at 0.5 uM by KiNativ Profiling analysis relative to control. In kind it is cell-based.
Test [9] addresses 5'-AMP-activated protein kinase catalytic subunit alpha-2 (Homo sapiens) (UniProt P54646). As to the kind of experiment: Inhibition of AMPKa2 Lys1 labeling site in human A-375 cells at 0.05 uM by KiNativ Profiling analysis relative to control. In kind it is cell-based.
Test [10] addresses T2, Kinase suppressor of Ras 2 (Homo sapiens) (UniProt Q6VAB6).
T2 sequence (whole entry): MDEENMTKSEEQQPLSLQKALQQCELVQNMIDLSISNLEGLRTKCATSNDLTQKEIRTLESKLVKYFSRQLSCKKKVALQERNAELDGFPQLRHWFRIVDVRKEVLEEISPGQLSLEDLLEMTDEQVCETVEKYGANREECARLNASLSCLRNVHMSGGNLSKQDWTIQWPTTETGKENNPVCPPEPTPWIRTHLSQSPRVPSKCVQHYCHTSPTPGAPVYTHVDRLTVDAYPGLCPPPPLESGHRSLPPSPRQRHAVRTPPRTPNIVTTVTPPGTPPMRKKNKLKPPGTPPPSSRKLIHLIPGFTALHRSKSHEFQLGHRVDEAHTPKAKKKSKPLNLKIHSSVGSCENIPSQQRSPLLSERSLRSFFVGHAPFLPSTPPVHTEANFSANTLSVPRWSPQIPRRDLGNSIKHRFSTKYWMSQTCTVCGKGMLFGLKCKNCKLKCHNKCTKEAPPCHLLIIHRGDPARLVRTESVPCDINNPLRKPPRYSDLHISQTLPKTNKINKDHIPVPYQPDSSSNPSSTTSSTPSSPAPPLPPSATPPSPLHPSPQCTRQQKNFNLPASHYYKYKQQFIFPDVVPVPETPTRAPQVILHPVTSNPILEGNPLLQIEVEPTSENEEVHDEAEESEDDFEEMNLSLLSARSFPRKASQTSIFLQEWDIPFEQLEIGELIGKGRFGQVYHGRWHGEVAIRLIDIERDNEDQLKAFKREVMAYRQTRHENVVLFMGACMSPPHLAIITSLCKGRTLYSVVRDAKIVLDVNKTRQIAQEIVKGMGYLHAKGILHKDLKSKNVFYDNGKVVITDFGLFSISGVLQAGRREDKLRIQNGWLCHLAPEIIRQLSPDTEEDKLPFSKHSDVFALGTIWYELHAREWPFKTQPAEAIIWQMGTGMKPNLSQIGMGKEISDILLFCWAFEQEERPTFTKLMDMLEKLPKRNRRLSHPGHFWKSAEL
As to the kind of experiment: Inhibition of KSR2 ACT labeling site in human A-375 cells at 0.05 uM by KiNativ Profiling analysis relative to control. It is filed as cell-based.

Test [11] addresses Serine/threonine-protein kinase MARK2 (Homo sapiens) (UniProt Q7KZI7). Put plainly: Inhibition of MARK2 Lys2 labeling site harbouring DLKAENLLLDADMNIK in human A-375 cells at 0.05 uM by KiNativ Profiling analysis relative to control. In kind it is cell-based.
Test [12] addresses MAP/microtubule affinity-regulating kinase 3 (Homo sapiens) (UniProt P27448). As to the kind of experiment: Inhibition of MARK3 Lys1 labeling site in human A-375 cells at 0.05 uM by KiNativ Profiling analysis relative to control. In kind it is cell-based.
The target of test [13] is Cyclin-dependent kinase 18 (Homo sapiens) (UniProt Q07002). Put plainly: Inhibition of PCTAIRE3 Lys1 labeling site harbouringSKLTENLVALKEIR in human A-375 cells at 0.05 uM by KiNativ Profiling analysis relative to control. In kind it is cell-based.
In test [14] the target is Cyclin-dependent kinase 11B (Homo sapiens) (UniProt P21127). As to the kind of experiment: Inhibition of PITSLRE Lys2 labeling site in human A-375 cells at 0.05 uM by KiNativ Profiling analysis relative to control. In kind it is cell-based.
Sequence of Cyclin-dependent kinase 11B (Homo sapiens) (P21127 whole entry, the tested form may be a part): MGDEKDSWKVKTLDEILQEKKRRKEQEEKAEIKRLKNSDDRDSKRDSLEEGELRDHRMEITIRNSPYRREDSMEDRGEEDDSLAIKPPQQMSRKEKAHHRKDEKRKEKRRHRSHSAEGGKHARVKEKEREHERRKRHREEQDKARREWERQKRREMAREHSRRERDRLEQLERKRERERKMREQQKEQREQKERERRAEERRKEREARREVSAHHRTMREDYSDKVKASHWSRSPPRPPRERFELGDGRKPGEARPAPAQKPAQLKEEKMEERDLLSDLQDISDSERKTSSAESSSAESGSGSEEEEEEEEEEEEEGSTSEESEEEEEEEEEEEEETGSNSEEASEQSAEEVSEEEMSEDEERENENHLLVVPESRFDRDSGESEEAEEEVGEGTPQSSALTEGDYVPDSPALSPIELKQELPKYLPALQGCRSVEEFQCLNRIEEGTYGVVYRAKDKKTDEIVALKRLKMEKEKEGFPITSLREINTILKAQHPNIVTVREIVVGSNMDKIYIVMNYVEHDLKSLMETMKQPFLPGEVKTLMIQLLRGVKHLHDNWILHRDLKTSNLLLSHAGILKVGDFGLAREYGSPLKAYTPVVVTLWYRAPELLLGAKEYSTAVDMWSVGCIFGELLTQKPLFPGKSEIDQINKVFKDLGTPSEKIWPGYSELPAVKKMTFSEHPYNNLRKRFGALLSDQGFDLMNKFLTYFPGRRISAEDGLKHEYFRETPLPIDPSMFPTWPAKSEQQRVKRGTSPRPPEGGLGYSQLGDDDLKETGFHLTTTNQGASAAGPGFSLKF
Test [15] concerns the target 3-phosphoinositide-dependent protein kinase 1 (Homo sapiens) (UniProt O15530). Put plainly: Inhibition of PDK1 Protein Kinase Domain in human A-375 cells at 0.05 uM by KiNativ Profiling analysis relative to control.

Broadly, the inhibition is the relative decrease from the control value, in per cent. A word on the IC50: it is the concentration at which inhibition is half-maximal. A lower IC50 goes with greater potency.

Sequence of 5'-AMP-activated protein kinase catalytic subunit alpha-2 (Homo sapiens) (P54646 whole entry, looked up): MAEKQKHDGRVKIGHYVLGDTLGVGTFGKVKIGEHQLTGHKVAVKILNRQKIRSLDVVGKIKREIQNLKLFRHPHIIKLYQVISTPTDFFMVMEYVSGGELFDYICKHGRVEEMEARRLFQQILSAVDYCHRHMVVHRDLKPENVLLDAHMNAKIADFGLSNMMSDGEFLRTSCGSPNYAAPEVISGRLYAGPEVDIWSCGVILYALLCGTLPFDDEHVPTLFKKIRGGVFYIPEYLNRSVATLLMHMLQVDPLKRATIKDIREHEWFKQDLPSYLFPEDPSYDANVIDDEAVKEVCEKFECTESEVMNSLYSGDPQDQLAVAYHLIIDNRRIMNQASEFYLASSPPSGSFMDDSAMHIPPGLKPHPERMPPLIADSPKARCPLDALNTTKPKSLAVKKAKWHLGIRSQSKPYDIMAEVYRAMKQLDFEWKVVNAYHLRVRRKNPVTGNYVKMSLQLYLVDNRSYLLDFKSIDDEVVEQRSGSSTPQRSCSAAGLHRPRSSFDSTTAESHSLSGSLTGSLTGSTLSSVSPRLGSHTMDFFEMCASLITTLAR
Sequence of Serine/threonine-protein kinase MARK2 (Homo sapiens) (Q7KZI7 whole entry): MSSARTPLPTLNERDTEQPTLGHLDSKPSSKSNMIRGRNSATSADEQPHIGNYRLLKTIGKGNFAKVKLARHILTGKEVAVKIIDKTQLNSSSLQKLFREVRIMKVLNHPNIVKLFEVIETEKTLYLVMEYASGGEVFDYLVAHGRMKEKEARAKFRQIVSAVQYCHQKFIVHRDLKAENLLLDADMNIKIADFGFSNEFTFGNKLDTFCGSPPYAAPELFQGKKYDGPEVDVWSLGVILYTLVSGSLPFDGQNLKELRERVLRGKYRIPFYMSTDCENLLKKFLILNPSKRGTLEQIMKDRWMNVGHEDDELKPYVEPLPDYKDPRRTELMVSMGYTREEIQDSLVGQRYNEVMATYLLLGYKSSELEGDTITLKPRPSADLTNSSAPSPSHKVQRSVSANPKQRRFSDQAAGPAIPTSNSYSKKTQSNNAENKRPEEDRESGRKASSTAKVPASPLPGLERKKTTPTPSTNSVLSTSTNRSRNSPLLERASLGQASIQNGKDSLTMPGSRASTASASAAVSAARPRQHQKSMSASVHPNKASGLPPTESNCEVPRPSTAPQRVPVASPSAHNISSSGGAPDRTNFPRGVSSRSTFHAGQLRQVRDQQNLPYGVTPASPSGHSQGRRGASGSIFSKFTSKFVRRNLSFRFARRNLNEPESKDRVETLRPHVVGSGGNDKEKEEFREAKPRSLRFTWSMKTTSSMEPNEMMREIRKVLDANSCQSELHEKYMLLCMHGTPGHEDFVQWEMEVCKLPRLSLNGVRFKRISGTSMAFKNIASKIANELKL

Take `CCN1CCN(Cc2ccc(NC(=O)c3ccc(C)c(/C=C/c4cnc5[nH]ccc5c4OC)c3)cc2C(F)(F)F)CC1`: the inhibition is > 88% in [1]; 76.9% in test [2]; 77.9% in test [3]; 14.3% in test [4]; -4.5% in [5]; 7% in test [6]. In addition, the inhibition in test [7] was 12.2%; in test [8] it was -4.3%; in [9], 7.4%; in test [10] it was 8.6%; in test [11], 11.6%; in test [12], 16%. Moreover, the inhibition was 8.5% in [13], -3.9% in test [14] and -1.5% in test [15]. The same compound registered an IC50 against Ephrin type-B receptor 2 of 75 nM.
As to `CCN1CCN(Cc2ccc(NC(=O)c3ccc(C)c(Oc4ccnc5[nH]ccc45)c3)cc2C(F)(F)F)CC1`, the inhibition is 86.4% in test [1]; 90.3% in [2]; 98.1% in test [3]; -5.5% in test [4]; 14.4% in test [5]; -0.1% in [6]. In addition, the inhibition in test [7] is 5.1%; in [8], 6.9%; in test [9], 13.4%; in test [10], 37%; in test [11], 19.5%; in [12], -4.5%. Also, the results for the inhibition in test [13], in [14] and in test [15] were 2.5%, -4.6% and 11.2%, respectively. At Ephrin type-B receptor 2, this compound registered an IC50 of 672 nM.
